Measured values from ChEMBL document CHEMBL1821694, “Design and synthesis of novel amide AKT1 inhibitors with selectivity over CDK2” (Bioorg Med Chem Lett, 2011).

Assays:
[1] = molecular target: Cyclin-dependent kinase 2 (Homo sapiens, UniProt P24941); assay: Inhibition of CDK2
[2] = Inhibition of PKA
[3] = molecular target: T1, RAC-alpha serine/threonine-protein kinase (Homo sapiens, UniProt P31749); assay: Inhibition of AKT1
[4] = molecular target: T1, RAC-alpha serine/threonine-protein kinase; assay: Inhibition of AKT1-mediated PRAS40 phosphorylation in human U87MG cells after 1 hr in presence of 5% FBS by ELISA assay; type: cell-based, U-87MG ATCC
Outline: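 U87MG cells kept in medium with 5% FBS; inhibitor added as threefold serial dilutions, 1 h incubation at 37 °C, then phospho-PRAS40 measured. Values are means ± SD, n ≥ 3.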

[5] = Clearance in rat; type: ADME, organism-based; conditions: in vivo
[6] = Metabolic stability in human liver microsomes assessed as compound turnover; type: ADME, Microsome; conditions: read-out: Activity
[7] = system: Liver microsomes; assay: Metabolic stability in rat liver microsome; type: ADME

T1 sequence (P31749 whole entry): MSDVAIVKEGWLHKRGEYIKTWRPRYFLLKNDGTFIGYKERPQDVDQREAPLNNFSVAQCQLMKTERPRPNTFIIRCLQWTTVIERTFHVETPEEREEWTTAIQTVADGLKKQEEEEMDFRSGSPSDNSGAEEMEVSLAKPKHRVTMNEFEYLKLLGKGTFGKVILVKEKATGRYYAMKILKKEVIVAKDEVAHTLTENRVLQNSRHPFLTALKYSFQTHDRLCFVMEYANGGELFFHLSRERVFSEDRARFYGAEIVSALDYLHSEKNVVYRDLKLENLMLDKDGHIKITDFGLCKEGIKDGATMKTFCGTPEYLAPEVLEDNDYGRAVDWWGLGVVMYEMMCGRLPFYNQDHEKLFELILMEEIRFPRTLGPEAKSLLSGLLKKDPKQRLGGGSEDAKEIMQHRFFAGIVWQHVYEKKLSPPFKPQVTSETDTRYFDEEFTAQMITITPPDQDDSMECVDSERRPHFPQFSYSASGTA

SMILES	IC50 [1] [nM]	IC50 [2] [nM]	IC50 [3] [nM]	IC50 [4] [nM]	clearance [5] [mL/min/kg]	metabolised [6] [%]	Stability [7] [%]
N[C@H](CNc1nnc(-c2ccc3cnccc3c2)s1)Cc1ccc(C(F)(F)F)cc1	50	6					
O=C(NC(c1ccc(Cl)c(-c2ccccc2)c1)C1CCNCC1)c1ccc2cnccc2c1 (racemic)	> 25000	220	200				
O=C(NC(c1ccc2ccccc2c1)C1CCNCC1)c1ccc2cnccc2c1 (racemic)	> 25000	260	400				
O=C(NC(c1ccc(Cl)c(Cl)c1)C1CCNC1)c1ccc2cnccc2c1 (mixture of isomers)	> 25000	10	30				
O=C(NC(c1ccc(F)c(F)c1)C1CCNCC1)c1ccc2cnccc2c1 (racemic)	> 25000	160	2680				
O=C(NC(c1ccc(Cl)c(Cl)c1)C1CCCNC1)c1ccc2cnccc2c1 (stereo not drawn)	21000		20				
O=C(NC(c1ccc(Cl)c(Cl)c1)C1CCNCC1)c1ccc2cnc(Cl)cc2c1 (racemic)			140				
O=C(NC(c1ccc(Cl)c(Cl)c1)C1CCNCC1)c1ccc2cnccc2c1 (racemic)	> 25000	50	40				
COc1cc2cnccc2cc1C(=O)NC(c1ccc(Cl)c(Cl)c1)C1CCNCC1 (racemic)		30	39				
N[C@H](CNC(=O)c1ccc2cnccc2c1)Cc1ccc(C(F)(F)F)cc1	> 25000	1560	3380				
O=C(NC(c1cncnc1)c1ccc(Cl)c(Cl)c1)c1ccc2cnccc2c1 (racemic)	> 25000	3410	12700				
O=C(N[C@@H](c1ccc(Cl)c(Cl)c1)C1CCN(Cc2ccc(C(F)(F)F)cc2)CC1)c1ccc2cnccc2c1	> 25000	980	2300				
O=C(NC(c1ccc(Cl)cc1)C1CCNCC1)c1ccc2cnccc2c1 (racemic)	> 25000	130	190				
O=C(NC(c1cccc(Cl)c1)C1CCNCC1)c1ccc2cnccc2c1 (racemic)	> 25000	30	70				

Further compounds by falling IC50 [3], results first:

IC50 [1] [nM]	IC50 [2] [nM]	IC50 [3] [nM]	IC50 [4] [nM]	clearance [5] [mL/min/kg]	metabolised [6] [%]	Stability [7] [%]	SMILES
> 25000	> 25000	20400					O=C(NC(c1ccncc1)c1ccc(Cl)c(Cl)c1)c1ccc2cnccc2c1 (racemic)
	670	6850					COc1ccc(-c2cc3cnccc3cc2C(=O)NC(c2ccc(Cl)c(Cl)c2)C2CCNCC2)cc1 (racemic)
> 25000	> 25000	5800					O=C(NC(c1ccc(Cl)c(Cl)c1)C1CCCCC1)c1ccc2cnccc2c1 (racemic)
> 25000	2010	2140					CC(C)CN1CCC([C@@H](NC(=O)c2ccc3cnccc3c2)c2ccc(Cl)c(Cl)c2)CC1
> 25000	1070	1570					O=C(NC(c1nccs1)C1CCNCC1)c1ccc2cnccc2c1 (racemic)
> 25000	130	1510					COc1ccc(C(NC(=O)c2ccc3cnccc3c2)C2CCNCC2)cc1F (racemic)
19700	250	850					O=C(NC(c1ccccc1)C1CCNCC1)c1ccc2cnccc2c1 (racemic)
	13700	460					O=C(NC(c1ccc(Cl)c(Cl)c1)C1CCNCC1)c1ccc2[nH]c(=O)oc2c1 (racemic)
	1150	350					O=C1Cc2cc(C(=O)NC(c3ccc(Cl)c(Cl)c3)C3CCNCC3)ccc2N1 (racemic)
	850	330					O=C(NC(c1ccc(Cl)c(Cl)c1)C1CCNCC1)c1ccc2cnncc2c1 (single isomer, unassigned)
	290	250					O=C(NC(c1ccc(Cl)c(Cl)c1)C1CCNCC1)c1ccc2[nH]ncc2c1 (racemic)
> 25000	390	240					O=C(N[C@@H](c1ccc(Cl)c(Cl)c1)C1CCN(Cc2ccccc2)CC1)c1ccc2cnccc2c1
> 25000	230	140					O=C(NC(c1cnc(Cl)c(Cl)c1)C1CCNCC1)c1ccc2cnccc2c1 (racemic)
> 25000	100	120					O=C(NC(c1cccc(Cl)c1Cl)C1CCNCC1)c1ccc2cnccc2c1 (racemic)
9800	30	110					O=C(N[C@H](c1ccc(Cl)c(Cl)c1)C1CNC1)c1ccc2cnccc2c1
> 25000	160	80					N#Cc1cc(C(NC(=O)c2ccc3cnccc3c2)C2CCNCC2)ccc1Cl (racemic)
> 25000		40					O=C(NC(c1ccc(Cl)c(F)c1)C1CCNCC1)c1ccc2cnccc2c1 (racemic)
190	170	20	300				N[C@H](CNc1nnc(-c2ccc3c(c2)CC(=O)N3)s1)Cc1ccc(C(F)(F)F)cc1
> 25000	90	20	390	58.3	10	15.9	O=C(NC(c1ccc(Cl)c(Cl)c1)C1CCNCC1)c1ccc2cnc(F)cc2c1 (racemic)
360	10	7					CN1CC([C@@H](NC(=O)c2ccc3cnccc3c2)c2ccc(Cl)c(Cl)c2)C1
690	10	7	240	173	10.9	33.4	O=C(N[C@@H](c1ccc(Cl)c(Cl)c1)C1CNC1)c1ccc2cnccc2c1
